From ChEMBL document CHEMBL2380266, “1,4-Benzothiazine ATP-sensitive potassium channel openers: modifications at the C-2 and C-6 positions” (J Med Chem, 2013)
Activity calls are given as the source filed them. The calls are words filed in the database; no cut-off is given here.

Columns and labels:
Rattus norvegicus [1] = organism: Rattus norvegicus; test: Activation of ATP-sensitive potassium channel in Wistar rat pancreatic islets assessed as reduction in high glucose-induced insulin secretion after 1 hr by radioimmunoassay
Procedure, shortened: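 Islets from male Wistar rats (200−250 g), collagenase isolation, cultured 24 h in RPMI (5.6 mM glucose). Batches of 10 islets preincubated 30 min in KRH pH 7.4 with 2.8 mM glucose and 1% BSA, then incubated 1 h with 2.8 or 16.7 mM glucose ± test agent at 1 to 1000 nM. Released insulin measured by RIA. At least five replicas.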

Homo sapiens [2] = organism: Homo sapiens; test: Activation of ATP-sensitive potassium channel in human aortic smooth muscle cells assessed as membrane hyperpolarization at 10 uM by DiBAC4(3) dye-based spectrofluorimetric analysis in presence of glibenclamide
Procedure, shortened: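 Same DiBAC4(3) setup in HASMCs (2.5 μM dye, 1 h loading, pH 7.4, ex 488 / em 520 nm). Glibenclamide was added 10 min before the test agent. Relative fluorescence decrease expressed as % of the 100 μM LCRK maximal effect; six replicates.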

[3] = (§1) Activation of ATP-sensitive potassium channel in human aortic smooth muscle cells assessed as membrane hyperpolarization by DiBAC4(3) dye-based spectrofluorimetric analysis
Procedure, shortened: (§2)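 HASMCs grown in medium 231 with SMGS at 37 °C, 5% CO2, seeded on gelatin 24 h before use. Loaded 1 h with 2.5 μM DiBAC4(3) in HEPES buffer pH 7.4 at room temperature. Fluorescence read at ex 488 / em 520 nm before and after compound. Relative fluorescence decrease (Ft−F0)/F0 expressed as % of the 100 μM LCRK effect. pEC50 derived; six replicates.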

Homo sapiens [4] = organism: Homo sapiens; test: as §1; procedure, shortened: as §2
Homo sapiens [5] = organism: Homo sapiens; test: Activation of ATP-sensitive potassium channel in human aortic smooth muscle cells assessed as membrane hyperpolarization at 0.1 to 100 uM by DiBAC4(3) dye-based spectrofluorimetric analysis relative to LCRK; procedure, shortened: as §2
Aorta [6] = test: Vasorelaxant activity in Wistar rat endothelium-denuded aortic rings assessed as reduction of KCl-induced contraction; type: functional, tissue-based
Procedure, shortened: (§3)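 Thoracic aortic rings from male Wistar rats (250−350 g), endothelium removed. Removal confirmed by <10% relaxation to 10 μM ACh. Rings contracted with 25 mM KCl; at plateau, test agent added cumulatively in 3-fold increasing concentrations. DMSO stocks (10 mM) diluted in water. Emax given as % of KCl tone; pIC50 is the half-reduction of tone; 5−10 experiments.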

Aorta [7] = test: Vasorelaxant activity in Wistar rat endothelium-denuded aortic rings assessed as reduction of KCl-induced contraction in presence of glibenclamide; type: functional, tissue-based
Procedure, shortened: (§4)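 Endothelium-denuded Wistar rat aortic rings; 1 μM glibenclamide added before the 25 mM KCl contraction, then test agent added cumulatively in 3-fold increasing concentrations. Vasorelaxation expressed as % of KCl-induced tone; pIC50 from the half-reduction of tone; 5−10 experiments.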

Aorta [8] = test: Vasorelaxant activity in Wistar rat endothelium-denuded aortic rings assessed as reduction of KCl-induced contraction in presence of glibenclamide relative to control; type: functional; procedure, shortened: as §4
Aorta [9] = test: Vasorelaxant activity in Wistar rat endothelium-denuded aortic rings assessed as reduction of KCl-induced contraction relative to control; type: functional; procedure, shortened: as §3
Rattus norvegicus [10] = organism: Rattus norvegicus; test: Activation of ATP-sensitive potassium channel in Wistar rat pancreatic islets assessed as reduction in high glucose-induced insulin secretion at 80 uM after 1 hr by radioimmunoassay in presence of glibenclamide
Procedure, shortened: (§5)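 Islets from male Wistar rats (200−250 g), isolated by collagenase duct cannulation with density-gradient purification and cultured 24 h in RPMI (5.6 mM glucose). Ten islets per well were preincubated 30 min in KRH pH 7.4 with 2.8 mM glucose and 1% BSA, then incubated 1 h with 16.7 mM glucose ± glibenclamide 1 μM. Released insulin was measured by RIA, at least five replicas.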

Rattus norvegicus [11] = organism: Rattus norvegicus; test: Activation of ATP-sensitive potassium channel in Wistar rat pancreatic islets assessed as reduction in high glucose-induced insulin secretion at 80 uM after 1 hr by radioimmunoassay; procedure, shortened: as §5
Aorta [12] = test: Vasorelaxant activity in Wistar rat endothelium-denuded aortic rings relative to LCRK; type: functional; procedure, shortened: as §3

Activity (Rattus norvegicus [1])	Activity (Homo sapiens [2])	EC50 [3] [nM]	Activity (Homo sapiens [4])	Emax (Homo sapiens [5]) [%]	IC50 (Aorta [6]) [nM]	IC50 (Aorta [7]) [nM]	Activity (Rattus norvegicus [10])	Activity (Rattus norvegicus [11])	Structure (SMILES)	Emax (Aorta [8]) [%]	Emax (Aorta [9]) [%]	Ratio (Aorta [12])
inactive	inactive	7410	Dose-dependent effect	98	155	6460	–	–	CCc1ccc2c(c1)N(C1=CCCC1=O)CC(C)(C)S2	69	97	–
inactive	inactive	117	Dose-dependent effect	103	1.45	56.2	–	–	CC(=O)c1ccc2c(c1)N(C1=CCCC1=O)CC(C)(C)S2	77	88	100
–	–	–	–	–	537	23400	–	–	O=C1CCC=C1N1CCSc2ccc(C(F)(F)F)cc21	64	94	–
–	–	–	–	–	0.0417	8.32	–	–	CC1(C)CN(C2=CCCC2=O)c2cc(C(F)(F)F)ccc2S1	96	92	–
–	–	–	–	–	66.1	–	–	–	CC1(C)CSc2ccc(C(F)(F)F)cc2N1C1=CCCC1=O	–	89	–
–	inactive	135	Dose-dependent effect	106	8.32	708	–	–	CC1CN(C2=CCCC2=O)c2cc(C(F)(F)F)ccc2S1 (stereo not given)	63	94	10
–	–	–	–	–	3980	–	–	–	CC1(C)CN(C2=CCCC2=O)c2cc(N)ccc2S1	–	96	–
–	–	–	–	–	933	19500	–	–	Cc1ccc2c(c1)N(C1=CCCC1=O)CC(C)(C)S2	78	89	–

The next lines start with the molecule.

Structure (SMILES)	Activity (Rattus norvegicus [1])	Activity (Homo sapiens [2])	EC50 [3] [nM]	Activity (Homo sapiens [4])	Emax (Homo sapiens [5]) [%]	IC50 (Aorta [6]) [nM]	IC50 (Aorta [7]) [nM]	Activity (Rattus norvegicus [10])	Activity (Rattus norvegicus [11])	Emax (Aorta [8]) [%]	Emax (Aorta [9]) [%]	Ratio (Aorta [12])
CC1=Nc2ccc(Cl)cc2S(=O)(=O)N1	–	–	–	–	–	–	–	inactive	Active	–	–	–
CC1(C)CN(C2=CCCC2=O)c2ccccc2S1	–	–	–	–	–	724	20900	–	–	61	90	–
CC(=O)Nc1ccc2c(c1)N(C1=CCCC1=O)CC(C)(C)S2	–	–	–	–	–	6610	–	–	–	–	97	–
CC(C)CN(CC(C)C)S(=O)(=O)c1ccc2c(c1)N(C1=CCCC1=O)CC(C)(C)S2	–	–	–	–	–	794	–	–	–	–	85	–
CC1(C)Oc2ccc(C#N)cc2[C@@H](N2CCCC2=O)[C@@H]1O [LEVCROMAKALIM]	–	inactive	5370	–	–	324	2510	–	–	93	99	–
